Source: ChEMBL document CHEMBL1124327, “Synthesis and structure-activity relationships of 2-substituted-6-(dimethylamino)-9-(4-methylbenzyl)-9H-purines with antirhinovirus activity” (J Med Chem, 1989)
Each block holds one compound with its values, some of them ahead of it.

Assays:
[1] = Compound was tested for anti-rhinovirus type 1B activity in a plaque inhibition assay using monolayers of M-HeLa cells; type: functional, cell-based; details: Homo sapiens
Enterovirus [2] = test: Inhibitory concentration against rhinovirus 4; type: functional, organism-based
Enterovirus [3] = test: Inhibitory concentration against rhinovirus 3; type: functional, organism-based
Enterovirus [4] = test: Inhibitory concentration against rhinovirus 8; type: functional, organism-based
Enterovirus [5] = test: Inhibitory concentration against rhinovirus 30; type: functional, organism-based
Enterovirus [6] = test: Inhibitory concentration against rhinovirus 16; type: functional, organism-based
Enterovirus [7] = test: Inhibitory concentration against rhinovirus 5; type: functional, organism-based
Enterovirus [8] = test: Inhibitory concentration against rhinovirus 29; type: functional, organism-based
Enterovirus [9] = test: Inhibitory concentration against rhinovirus 18; type: functional, organism-based
Enterovirus [10] = test: Inhibitory concentration against rhinovirus 9; type: functional, organism-based
Enterovirus [11] = test: Inhibitory concentration against rhinovirus 1B; type: functional, organism-based
Summary of the method: (§1)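 Plaque reduction assay against rhinovirus 1B in M-HeLa cell monolayers. IC50 is the concentration giving 50% reduction of plaque formation; pI50 is taken as log (1000/IC50). A reference antiviral was run as a control.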

Enterovirus [12] = test: Inhibitory concentration against rhinovirus 13; type: functional, organism-based
Enterovirus [13] = test: Inhibitory concentration against Rhinovirus 2; type: functional, organism-based
Enterovirus [14] = test: Inhibitory concentration against rhinovirus 1A; type: functional, organism-based
Enterovirus [15] = test: Inhibitory concentration against rhinovirus 31; type: functional, organism-based
rhinovirus B14 [16] = test: Inhibitory concentration against rhinovirus 14; type: functional, organism-based, Enterovirus; details: Rhinovirus B
Enterovirus [17] = test: Inhibitory concentration against rhinovirus 15; type: functional, organism-based
Enterovirus [18] = test: Inhibitory concentration against rhinovirus 21; type: functional, organism-based
Enterovirus [19] = test: Inhibitory concentration against rhinovirus 19; type: functional, organism-based
Enterovirus [20] = test: Inhibition of plaque formation at 2.5 uM concentration against Rhinovirus 3; type: functional
Enterovirus [21] = test: Inhibitory concentration against Rhinovirus 15; type: functional, organism-based
Enterovirus [22] = test: Inhibition of plaque formation at 8 uM concentration against Rhinovirus 5; type: functional, organism-based
Enterovirus [23] = test: Inhibitory concentration against Rhinovirus 9; type: functional, organism-based
Enterovirus [24] = test: Inhibitory concentration against Rhinovirus 1B; type: functional, organism-based; summary of the method: as §1
rhinovirus B14 [25] = test: Inhibitory concentration against Rhinovirus 14; type: functional, organism-based, Enterovirus; details: Rhinovirus B
Enterovirus [26] = test: Inhibitory concentration against Rhinovirus 12; type: functional, organism-based
Enterovirus [27] = test: Inhibitory concentration against Rhinovirus 1A; type: functional, organism-based
Enterovirus [28] = test: Inhibitory concentration against Rhinovirus 13; type: functional, organism-based
Homo sapiens = organism: Homo sapiens; test: Inhibition of plaque formation at 8 uM concentration; type: functional

Structure (SMILES): Cc1ccc(Cn2cnc3c(N(C)C)nc(N)nc32)cc1
IC50 [1]: 31 µM

Structure (SMILES): Cc1ccc(Cn2cnc3c(N(C)C)nc(N(C)C)nc32)cc1
IC50 (Enterovirus [2]): > 10 µM | IC50 (Enterovirus [3]): > 10 µM | IC50 (Enterovirus [4]): 14 µM | IC50 (Enterovirus [5]): 2.9 µM | IC50 (Enterovirus [6]): > 20 µM | IC50 (Enterovirus [7]): 17.7 µM | IC50 (Enterovirus [8]): 4.9 µM | IC50 (Enterovirus [9]): 8.3 µM | IC50 (Enterovirus [10]): 3.5 µM | IC50 (Enterovirus [11]): 1.1 µM | IC50 (Enterovirus [12]): 13 µM | IC50 (Enterovirus [13]): 3.1 µM | IC50 (Enterovirus [14]): < 1.2 µM | IC50 (Enterovirus [15]): 15.1 µM | IC50 [1]: 1.1 µM | IC50 (rhinovirus B14 [16]): 7.9 µM | IC50 (Enterovirus [17]): > 10 µM | IC50 (Enterovirus [18]): > 20 µM | IC50 (Enterovirus [19]): > 20 µM

Structure (SMILES): Cc1ccc(Cn2cnc3c(N(C)C)ncnc32)cc1
IC50 [1]: 8.6 µM

Structure (SMILES): CCc1nc(N(C)C)c2ncn(Cc3ccc(C)cc3)c2n1
IC50 [1]: 2.3 µM

Structure (SMILES): Cc1ccc(Cn2cnc3c(N(C)C)nc(F)nc32)cc1
IC50 [1]: 0.34 µM

Structure (SMILES): CNc1nc(N(C)C)c2ncn(Cc3ccc(C)cc3)c2n1
IC50 [1]: 4.7 µM

Structure (SMILES): Cc1ccc(Cn2cnc3c(N(C)C)nc(C)nc32)cc1
IC50 [1]: 0.8 µM

Structure (SMILES): Cc1ccc(Cn2cnc3c(N(C)C)nc(S(C)(=O)=O)nc32)cc1
inhibition (Homo sapiens): 24% | IC50 [1]: 25 µM

Further compounds by falling IC50 [1], results first:

IC50 [1]: 0.34 µM
Structure (SMILES): CSc1nc(N(C)C)c2ncn(Cc3ccc(C)cc3)c2n1

IC50 [1]: 0.08 µM
Structure (SMILES): Cc1ccc(Cn2cnc3c(N(C)C)nc(Cl)nc32)cc1

IC50 (Enterovirus [21]): 1 µM | IC50 (Enterovirus [23]): 0.35 µM | IC50 (Enterovirus [24]): 0.03 µM | IC50 (rhinovirus B14 [25]): 1.2 µM | IC50 (Enterovirus [26]): 2.6 µM | IC50 (Enterovirus [27]): 0.1 µM | IC50 (Enterovirus [28]): 2.6 µM | IC50 (Enterovirus [13]): 5.7 µM | IC50 [1]: 0.03 µM
Structure (SMILES): Cc1ccc(Cn2cnc3c(N(C)C)nc(C(F)(F)F)nc32)cc1
inhibition at 2.5 µM (Enterovirus [20]): 43% | Inhibition (Enterovirus [22]): 18%
